Measured values published in ChEMBL document CHEMBL4014285, “Novel, highly potent systemic glucokinase activators for the treatment of Type 2 Diabetes Mellitus” (Bioorg Med Chem Lett, 2017).

Columns and labels:
[1] = target: T1, Hexokinase-4 (Rattus norvegicus, UniProt P17712); experiment: Activation of glucokinase in primary rat hepatocytes assessed as increase in D-2-deoxyglucose-6-phosphate level in presence of D-2-deoxyglucose by HILIC LC-MS method; format: cell-based
T1 sequence (P17712 whole entry): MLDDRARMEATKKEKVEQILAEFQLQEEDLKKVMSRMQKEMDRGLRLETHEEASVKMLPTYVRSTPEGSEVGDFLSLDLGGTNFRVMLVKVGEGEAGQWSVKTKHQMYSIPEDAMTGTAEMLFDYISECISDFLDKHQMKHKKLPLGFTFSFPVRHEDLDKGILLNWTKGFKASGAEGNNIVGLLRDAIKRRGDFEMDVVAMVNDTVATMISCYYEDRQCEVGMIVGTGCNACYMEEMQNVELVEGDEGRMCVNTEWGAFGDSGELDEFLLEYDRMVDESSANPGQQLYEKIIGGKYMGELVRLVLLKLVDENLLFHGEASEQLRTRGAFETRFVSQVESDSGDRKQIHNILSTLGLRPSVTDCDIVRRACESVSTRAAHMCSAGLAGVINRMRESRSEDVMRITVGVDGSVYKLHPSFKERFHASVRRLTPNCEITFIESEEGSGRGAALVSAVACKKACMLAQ
Procedure, shortened: (§1)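 GKACA cell assay in rat INS-1 Clone-13 insulinoma cells or freshly isolated primary rat hepatocytes; intracellular D-2-deoxyglucose-6-phosphate formed from exogenous D-2-deoxyglucose quantified by HILIC LC-MS; EC50 from a single titration.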

[2] = target: T2, Hexokinase-4 (Homo sapiens, UniProt P35557); experiment: Activation of recombinant human glucokinase assessed as conversion of D-glucose to D-glucose-6-phosphate in presence of 2.5 mM glucose by G6PDH coupled spectrophotometric assay
T2 sequence (P35557 whole entry): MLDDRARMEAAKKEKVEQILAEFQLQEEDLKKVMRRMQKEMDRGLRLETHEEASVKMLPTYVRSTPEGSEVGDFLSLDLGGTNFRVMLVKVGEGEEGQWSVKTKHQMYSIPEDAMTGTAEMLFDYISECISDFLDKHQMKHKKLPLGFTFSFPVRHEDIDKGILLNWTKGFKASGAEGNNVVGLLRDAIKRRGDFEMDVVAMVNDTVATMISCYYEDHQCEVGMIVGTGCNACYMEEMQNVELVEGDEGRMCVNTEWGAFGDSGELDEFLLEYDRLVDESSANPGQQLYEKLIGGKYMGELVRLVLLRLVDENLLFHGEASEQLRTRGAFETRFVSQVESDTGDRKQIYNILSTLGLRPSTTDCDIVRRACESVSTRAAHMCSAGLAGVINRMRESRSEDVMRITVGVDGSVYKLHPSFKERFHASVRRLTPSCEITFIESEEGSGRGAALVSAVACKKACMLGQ
Procedure, shortened: (§2)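 Recombinant human GK; ATP-dependent D-glucose-6-phosphate formation from D-glucose at 2.5 or 10 mM, read by continuous glucose-6-phosphate dehydrogenase coupled spectrophotometry. Activators titrated at 1% DMSO final, DMSO as control. EC50 = concentration giving half of maximal increase in product formation; maximum activity expressed as percent velocity increase vs DMSO at saturating activator. Single titration.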

[3] = target: T1, Hexokinase-4; experiment: Activation of glucokinase in rat INS-1 cells assessed as increase in D-2-deoxyglucose-6-phosphate level in presence of D-2-deoxyglucose by HILIC LC-MS method; format: cell-based; procedure, shortened: as §1
[4] = target: T2, Hexokinase-4; experiment: Activation of recombinant human glucokinase assessed as conversion of D-glucose to D-glucose-6-phosphate in presence of 10 mM glucose by G6PDH coupled spectrophotometric assay; procedure, shortened: as §2
[5] = target: T3, Hexokinase-4 (Homo sapiens) (UniProt P35557); experiment: Activation of recombinant human glucokinase assessed as conversion of D-glucose to D-glucose-6-phosphate in presence of 2.5 mM glucose by G6PDH coupled spectrophotometric assay relative to control; procedure, shortened: as §2
T3 sequence (whole entry): T2 sequence (P35557 whole entry)

[6] = target: T3, Hexokinase-4 (Homo sapiens); experiment: Activation of recombinant human glucokinase assessed as conversion of D-glucose to D-glucose-6-phosphate in presence of 10 mM glucose by G6PDH coupled spectrophotometric assay relative to control; procedure, shortened: as §2

| Compound | EC50 [1] | EC50 [2] | EC50 [3] | EC50 [4] | %max [5] | %max [6] |
| --- | --- | --- | --- | --- | --- | --- |
| Cc1cnc(-c2cc3cc(Oc4ccc(S(C)(=O)=O)nc4)c(C4CCC(=O)N4C)cc3[nH]2)s1 (stereo in doubt; 2-en) [listing 1 of 2 here] | 77 nM | 5.5 nM | 37 nM | 1 nM | – | – |
| Cc1cnc(-c2cc3cc(Oc4ccc(S(C)(=O)=O)nc4)c(C4CCC(=O)N4C)cc3[nH]2)s1 (stereo in doubt; 2-en) [listing 2 of 2 here] | – | – | – | – | 482% | 132% |
| CN1C(=O)CCC1c1cc2[nH]c(-c3cnccn3)cc2cc1Oc1ccc(S(C)(=O)=O)nc1 (stereo in doubt; 3) [listing 1 of 2 here] | 23 nM | 4.5 nM | 7.2 nM | 4.2 nM | – | – |
| CN1C(=O)CCC1c1cc2[nH]c(-c3cnccn3)cc2cc1Oc1ccc(S(C)(=O)=O)nc1 (stereo in doubt; 3) [listing 2 of 2 here] | – | – | – | – | 713% | 188% |
| CN1C(=O)CCC1c1cc2[nH]c(-c3cnccn3)cc2cc1Oc1ccc(S(C)(=O)=O)nc1 (stereo in doubt; 3-en) [listing 1 of 2 here] | 1510 nM | 48 nM | 247 nM | 18 nM | – | – |
| CN1C(=O)CCC1c1cc2[nH]c(-c3cnccn3)cc2cc1Oc1ccc(S(C)(=O)=O)nc1 (stereo in doubt; 3-en) [listing 2 of 2 here] | – | – | – | – | 577% | 155% |
| CN1C(=O)CCC1c1cc2[nH]c(-c3ccc(C(C)(C)O)cn3)cc2cc1Oc1ccc(S(C)(=O)=O)nc1 (stereo in doubt; 4) [listing 1 of 2 here] | 5.2 nM | 4.8 nM | 3.9 nM | 2.1 nM | – | – |
| CN1C(=O)CCC1c1cc2[nH]c(-c3ccc(C(C)(C)O)cn3)cc2cc1Oc1ccc(S(C)(=O)=O)nc1 (stereo in doubt; 4) [listing 2 of 2 here] | – | – | – | – | 739% | 173% |
| CN1C(=O)CCC1c1cc2[nH]c(-c3ccc(C(C)(C)O)cn3)cc2cc1Oc1ccc(S(C)(=O)=O)nc1 (stereo in doubt; 4-en) [listing 1 of 2 here] | 34 nM | 31 nM | 38 nM | 9.8 nM | – | – |
| CN1C(=O)CCC1c1cc2[nH]c(-c3ccc(C(C)(C)O)cn3)cc2cc1Oc1ccc(S(C)(=O)=O)nc1 (stereo in doubt; 4-en) [listing 2 of 2 here] | – | – | – | – | 581% | 132% |
| CN1C(=O)CCC1c1cc2[nH]c(-c3ccc(C(F)(F)F)cn3)cc2cc1Oc1ccc(S(C)(=O)=O)nc1 (stereo in doubt; 5) [listing 1 of 2 here] | 2.7 nM | 2.4 nM | 2.5 nM | < 0.85 nM | – | – |
| CN1C(=O)CCC1c1cc2[nH]c(-c3ccc(C(F)(F)F)cn3)cc2cc1Oc1ccc(S(C)(=O)=O)nc1 (stereo in doubt; 5) [listing 2 of 2 here] | – | – | – | – | 764% | 174% |
